Source: ChEMBL document CHEMBL4257579, “Analogs of penfluridol as chemotherapeutic agents with reduced central nervous system activity” (Bioorg Med Chem Lett, 2018)
pIC50, pKi: −log10 of the molar value.

Assays:
NIH3T3 [1] = assay: Cytotoxicity against mouse NIH/3T3 cells assessed as reduction in cell viability after 24 hrs by MTT assay; type: cell-based; settings: NIH3T3, 24 h
In short: (§1)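 Cells exposed to compounds; viability read at 24, 48 and 72 h. Every experiment run in triplicate.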

[2] = tested on: Lewis lung carcinoma cell line; assay: Cytotoxicity against mouse LLC cells harboring […] assessed as reduction in cell viability after 72 hrs by MTT assay; type: functional, cell-based; in short: as §1
D(4) dopamine receptor = molecular target: T1, D(4) dopamine receptor (Homo sapiens, UniProt P21917); assay: Displacement of [3H]N-methylspiperone from human dopamine D4 receptor by radioligand binding assay
T1 sequence (P21917 whole entry): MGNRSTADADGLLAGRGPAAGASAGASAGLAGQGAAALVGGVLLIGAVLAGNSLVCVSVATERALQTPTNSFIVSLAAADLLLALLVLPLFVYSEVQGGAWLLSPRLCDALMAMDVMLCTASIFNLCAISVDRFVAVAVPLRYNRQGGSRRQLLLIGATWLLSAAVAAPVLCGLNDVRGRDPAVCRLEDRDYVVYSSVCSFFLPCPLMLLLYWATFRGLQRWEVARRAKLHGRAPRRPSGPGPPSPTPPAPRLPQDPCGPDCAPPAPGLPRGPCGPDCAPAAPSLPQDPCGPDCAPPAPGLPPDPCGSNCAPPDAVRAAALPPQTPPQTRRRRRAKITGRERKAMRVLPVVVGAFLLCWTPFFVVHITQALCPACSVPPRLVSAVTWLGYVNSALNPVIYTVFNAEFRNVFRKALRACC

NIH3T3 [3] = assay: Cytotoxicity against mouse NIH/3T3 cells assessed as reduction in cell viability after 48 hrs by MTT assay; type: cell-based; settings: NIH3T3, 48 h; in short: as §1
D(2) dopamine receptor = D(2) dopamine receptor (Homo sapiens, UniProt P14416); assay: Displacement of [3H]N-methylspiperone from human dopamine D2 receptor expressed in stable fibroblast cells by radioligand binding assay; type: cell-based
[4] = tested on: Lewis lung carcinoma cell line; assay: Cytotoxicity against mouse LLC cells harboring […] assessed as reduction in cell viability after 24 hrs by MTT assay; type: functional, cell-based; in short: as §1
MDA-MB-231 [5] = assay: Cytotoxicity against human MDA-MB-231 cells assessed as reduction in cell viability after 24 hrs by MTT assay; type: functional, cell-based; settings: MDA-MB-231, 24 h; in short: as §1
[6] = molecular target: 5-hydroxytryptamine receptor 1D (Homo sapiens, UniProt P28221); assay: Displacement of [3H]5-CT from human 5-HT1D receptor expressed in HEK293T cells by radioligand binding assay; type: cell-based; settings: for pKi: read-out: Ki
[7] = molecular target: T2, 5-hydroxytryptamine receptor 1A (Homo sapiens, UniProt P08908); assay: Displacement of [3H]-Way100635 from human 5HT1A receptor expressed in stable CHO cell membranes by radioligand binding assay
T2 sequence (P08908 whole entry): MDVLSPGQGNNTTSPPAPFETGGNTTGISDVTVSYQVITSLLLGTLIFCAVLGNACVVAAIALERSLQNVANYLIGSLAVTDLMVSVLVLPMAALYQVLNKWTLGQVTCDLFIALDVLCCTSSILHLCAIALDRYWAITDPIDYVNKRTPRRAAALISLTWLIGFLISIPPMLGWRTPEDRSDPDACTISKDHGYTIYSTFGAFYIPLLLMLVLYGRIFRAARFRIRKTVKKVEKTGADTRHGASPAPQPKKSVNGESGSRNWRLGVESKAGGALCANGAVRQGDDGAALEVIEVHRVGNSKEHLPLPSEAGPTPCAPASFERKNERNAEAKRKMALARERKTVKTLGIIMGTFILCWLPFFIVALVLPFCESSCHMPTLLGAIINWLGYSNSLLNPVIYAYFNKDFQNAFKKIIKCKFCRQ

MDA-MB-231 [8] = assay: Cytotoxicity against human MDA-MB-231 cells assessed as reduction in cell viability after 72 hrs by MTT assay; type: functional, cell-based; settings: MDA-MB-231, 72 h; in short: as §1
[9] = molecular target: Kappa-type opioid receptor (Homo sapiens, UniProt P41145); assay: Displacement of [3H]U69593 from KOR (unknown origin) expressed in HEK cells by radioligand binding assay relative to control; type: cell-based; design: concentration or dose not given beside the values; settings: concentration not given here
Histamine H2 receptor [10] = molecular target: T3, Histamine H2 receptor (Homo sapiens, UniProt P25021); assay: Displacement of [3H]Cimetidine from human H2 receptor expressed in HEK cells by radioligand binding assay relative to control; type: cell-based; design: concentration or dose not given beside the values; settings: concentration not given here
[11] = molecular target: 5-hydroxytryptamine receptor 2A (Homo sapiens, UniProt P28223); assay: Displacement of [3H]Ketanserin from 5-HT2A receptor (unknown origin) by radioligand binding assay relative to control; design: concentration or dose not given beside the values; settings: concentration not given here
[12] = molecular target: 5-hydroxytryptamine receptor 2B (Homo sapiens, UniProt P41595); assay: Displacement of [3H]LSD from human 5-HT2B receptor expressed in HEK cells by radioligand binding assay; type: cell-based; settings: for pKi: read-out: Ki
[13] = molecular target: 5-hydroxytryptamine receptor 7 (Homo sapiens, UniProt P34969); assay: Displacement of [3H]LSD from human 5-HT7A receptor expressed in HEK cells by radioligand binding assay relative to control; type: cell-based
Mu-type opioid receptor = Mu-type opioid receptor (Homo sapiens, UniProt P35372); assay: Displacement of [3H]DAMGO from human MOR expressed in HEK cells by radioligand binding assay; type: cell-based
[14] = molecular target: T4, 5-hydroxytryptamine receptor 1A (Homo sapiens) (UniProt P08908); assay: Displacement of [3H]-Way100635 from human 5HT1A receptor expressed in stable CHO cell membranes by radioligand binding assay relative to control; design: concentration or dose not given beside the values; settings: concentration not given here
T4 sequence (whole entry): T2 sequence (P08908 whole entry)

[15] = molecular target: 5-hydroxytryptamine receptor 5A (Homo sapiens, UniProt P47898); assay: Displacement of [3H]LSD from human 5-HT5A receptor expressed in Flp-In CHO cells by radioligand binding assay relative to control; type: cell-based; design: concentration or dose not given beside the values; settings: concentration not given here
Histamine H2 receptor [16] = molecular target: T3, Histamine H2 receptor; assay: Displacement of [3H]Cimetidine from human H2 receptor expressed in HEK cells by radioligand binding assay; type: cell-based; settings: for pKi: read-out: Ki
[17] = molecular target: T5, 5-hydroxytryptamine receptor 2C (Homo sapiens, UniProt P28335); assay: Displacement of [3H]Mesulergine from human 5-HT2C receptor expressed in HEK293FlpIN cells by radioligand binding assay; type: cell-based
T5 sequence (P28335 whole entry): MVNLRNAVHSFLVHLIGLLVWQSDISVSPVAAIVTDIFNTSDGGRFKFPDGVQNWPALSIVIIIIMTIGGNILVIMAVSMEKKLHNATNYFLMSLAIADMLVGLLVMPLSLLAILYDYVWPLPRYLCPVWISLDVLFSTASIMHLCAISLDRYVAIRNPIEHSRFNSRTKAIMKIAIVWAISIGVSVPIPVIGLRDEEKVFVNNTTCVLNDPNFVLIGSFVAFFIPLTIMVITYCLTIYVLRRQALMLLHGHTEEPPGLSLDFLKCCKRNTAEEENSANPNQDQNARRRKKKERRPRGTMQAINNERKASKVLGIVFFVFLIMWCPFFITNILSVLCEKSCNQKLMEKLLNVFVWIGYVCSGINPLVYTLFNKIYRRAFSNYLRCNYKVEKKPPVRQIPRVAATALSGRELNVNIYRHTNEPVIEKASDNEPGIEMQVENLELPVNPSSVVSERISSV

D(1B) dopamine receptor = D(1B) dopamine receptor (Homo sapiens, UniProt P21918); assay: Displacement of [3H]SCH23390 from human dopamine D5 receptor expressed in HEK293T cells by radioligand binding assay relative to control; type: cell-based; design: concentration or dose not given beside the values; settings: concentration not given here
[18] = molecular target: Sodium-dependent dopamine transporter (Homo sapiens, UniProt Q01959); assay: Displacement of [3H]WIN35428 from human DAT expressed in HEK cells by radioligand binding assay relative to control; type: cell-based
Sequence of Sodium-dependent dopamine transporter (Q01959 whole entry): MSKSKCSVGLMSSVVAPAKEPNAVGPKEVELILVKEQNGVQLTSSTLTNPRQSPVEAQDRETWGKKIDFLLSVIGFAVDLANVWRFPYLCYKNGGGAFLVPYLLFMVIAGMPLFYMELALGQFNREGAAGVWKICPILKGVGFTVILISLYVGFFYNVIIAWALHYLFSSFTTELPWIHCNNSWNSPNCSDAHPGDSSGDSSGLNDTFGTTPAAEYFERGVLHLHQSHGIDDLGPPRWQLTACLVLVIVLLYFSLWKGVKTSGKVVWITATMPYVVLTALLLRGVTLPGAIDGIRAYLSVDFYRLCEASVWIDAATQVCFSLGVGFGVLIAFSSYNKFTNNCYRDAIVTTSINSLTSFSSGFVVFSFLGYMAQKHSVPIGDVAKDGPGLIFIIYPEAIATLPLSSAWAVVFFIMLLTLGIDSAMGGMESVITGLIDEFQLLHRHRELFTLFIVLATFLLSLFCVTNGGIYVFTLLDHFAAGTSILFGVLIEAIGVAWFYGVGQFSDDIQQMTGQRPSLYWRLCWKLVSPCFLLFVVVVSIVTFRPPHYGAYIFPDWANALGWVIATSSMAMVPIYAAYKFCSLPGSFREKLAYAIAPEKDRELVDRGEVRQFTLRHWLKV

Sequence of Mu-type opioid receptor (P35372 whole entry): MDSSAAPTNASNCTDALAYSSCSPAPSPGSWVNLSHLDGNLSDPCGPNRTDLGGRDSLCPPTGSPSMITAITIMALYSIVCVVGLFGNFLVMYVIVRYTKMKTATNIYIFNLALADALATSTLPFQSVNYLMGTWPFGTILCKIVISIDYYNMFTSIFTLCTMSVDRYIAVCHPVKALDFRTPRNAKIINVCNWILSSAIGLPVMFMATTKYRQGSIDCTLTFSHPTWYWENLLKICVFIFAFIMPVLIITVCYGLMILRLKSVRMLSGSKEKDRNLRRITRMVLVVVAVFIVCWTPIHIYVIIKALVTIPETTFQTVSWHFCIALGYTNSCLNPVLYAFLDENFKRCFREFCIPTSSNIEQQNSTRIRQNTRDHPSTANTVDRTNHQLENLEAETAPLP
Sequence of 5-hydroxytryptamine receptor 2A (P28223 whole entry): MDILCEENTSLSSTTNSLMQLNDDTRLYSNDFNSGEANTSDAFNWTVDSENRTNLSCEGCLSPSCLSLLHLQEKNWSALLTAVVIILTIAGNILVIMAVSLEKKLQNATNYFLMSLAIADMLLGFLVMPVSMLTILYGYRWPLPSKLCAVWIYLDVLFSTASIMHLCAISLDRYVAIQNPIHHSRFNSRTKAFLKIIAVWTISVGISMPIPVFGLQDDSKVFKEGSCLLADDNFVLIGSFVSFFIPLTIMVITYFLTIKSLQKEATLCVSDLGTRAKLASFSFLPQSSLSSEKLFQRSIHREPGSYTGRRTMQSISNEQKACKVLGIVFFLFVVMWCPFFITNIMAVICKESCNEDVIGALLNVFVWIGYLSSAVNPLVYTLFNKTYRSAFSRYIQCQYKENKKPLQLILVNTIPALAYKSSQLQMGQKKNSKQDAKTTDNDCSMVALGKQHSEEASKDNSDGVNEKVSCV
T3 sequence (P25021 whole entry): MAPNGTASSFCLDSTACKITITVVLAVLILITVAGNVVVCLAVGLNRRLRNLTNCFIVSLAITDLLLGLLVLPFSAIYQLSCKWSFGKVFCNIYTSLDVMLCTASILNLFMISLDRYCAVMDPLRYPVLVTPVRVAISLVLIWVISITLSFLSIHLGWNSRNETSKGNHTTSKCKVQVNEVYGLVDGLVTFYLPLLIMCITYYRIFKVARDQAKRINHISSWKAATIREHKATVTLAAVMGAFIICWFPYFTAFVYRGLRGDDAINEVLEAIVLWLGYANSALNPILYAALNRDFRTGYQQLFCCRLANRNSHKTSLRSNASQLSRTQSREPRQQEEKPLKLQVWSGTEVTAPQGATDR
Sequence of D(1B) dopamine receptor (P21918 whole entry): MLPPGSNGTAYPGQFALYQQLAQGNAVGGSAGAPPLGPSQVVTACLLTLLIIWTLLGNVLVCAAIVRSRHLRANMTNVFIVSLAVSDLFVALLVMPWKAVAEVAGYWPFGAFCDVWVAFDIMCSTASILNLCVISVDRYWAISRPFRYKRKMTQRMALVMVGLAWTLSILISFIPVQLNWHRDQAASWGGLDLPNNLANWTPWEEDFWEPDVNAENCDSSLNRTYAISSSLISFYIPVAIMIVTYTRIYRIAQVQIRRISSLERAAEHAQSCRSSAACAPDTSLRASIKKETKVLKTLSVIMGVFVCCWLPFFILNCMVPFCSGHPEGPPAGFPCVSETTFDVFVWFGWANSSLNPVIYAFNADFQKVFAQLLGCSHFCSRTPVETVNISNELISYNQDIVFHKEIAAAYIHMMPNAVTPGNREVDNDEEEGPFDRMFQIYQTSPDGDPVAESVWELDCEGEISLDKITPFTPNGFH
Sequence of Kappa-type opioid receptor (P41145 whole entry): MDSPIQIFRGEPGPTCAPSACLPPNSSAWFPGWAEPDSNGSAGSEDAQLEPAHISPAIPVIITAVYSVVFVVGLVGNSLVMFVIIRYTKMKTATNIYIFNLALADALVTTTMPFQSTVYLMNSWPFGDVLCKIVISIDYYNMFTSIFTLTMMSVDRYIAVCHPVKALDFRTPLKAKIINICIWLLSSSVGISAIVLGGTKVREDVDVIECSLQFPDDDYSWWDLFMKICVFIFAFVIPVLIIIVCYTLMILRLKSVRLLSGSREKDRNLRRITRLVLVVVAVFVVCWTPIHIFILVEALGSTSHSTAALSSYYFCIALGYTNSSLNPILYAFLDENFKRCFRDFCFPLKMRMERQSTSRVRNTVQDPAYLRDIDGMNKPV
Sequence of D(2) dopamine receptor (P14416 whole entry): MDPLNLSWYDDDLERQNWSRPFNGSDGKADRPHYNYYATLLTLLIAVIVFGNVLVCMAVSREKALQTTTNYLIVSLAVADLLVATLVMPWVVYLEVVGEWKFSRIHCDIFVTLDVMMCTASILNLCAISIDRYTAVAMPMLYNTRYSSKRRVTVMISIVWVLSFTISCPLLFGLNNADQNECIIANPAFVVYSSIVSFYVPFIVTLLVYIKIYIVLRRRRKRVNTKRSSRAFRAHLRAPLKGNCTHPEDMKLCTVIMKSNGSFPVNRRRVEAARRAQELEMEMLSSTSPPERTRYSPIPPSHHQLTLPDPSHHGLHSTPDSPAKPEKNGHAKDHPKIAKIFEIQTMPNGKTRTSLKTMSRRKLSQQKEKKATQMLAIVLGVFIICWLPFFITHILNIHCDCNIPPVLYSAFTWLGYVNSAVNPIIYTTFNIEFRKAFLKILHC
Sequence of 5-hydroxytryptamine receptor 1D (P28221 whole entry): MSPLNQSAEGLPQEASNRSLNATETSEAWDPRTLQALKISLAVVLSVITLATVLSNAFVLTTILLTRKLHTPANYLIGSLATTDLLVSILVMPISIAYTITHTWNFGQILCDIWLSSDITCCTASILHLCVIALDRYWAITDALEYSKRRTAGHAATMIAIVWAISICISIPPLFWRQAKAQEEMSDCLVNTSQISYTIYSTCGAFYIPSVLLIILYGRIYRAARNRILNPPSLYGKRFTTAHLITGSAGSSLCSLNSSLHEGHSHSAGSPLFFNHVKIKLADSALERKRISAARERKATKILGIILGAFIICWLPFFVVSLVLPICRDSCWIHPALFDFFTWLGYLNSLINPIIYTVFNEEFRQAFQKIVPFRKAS
Sequence of 5-hydroxytryptamine receptor 7 (P34969 whole entry): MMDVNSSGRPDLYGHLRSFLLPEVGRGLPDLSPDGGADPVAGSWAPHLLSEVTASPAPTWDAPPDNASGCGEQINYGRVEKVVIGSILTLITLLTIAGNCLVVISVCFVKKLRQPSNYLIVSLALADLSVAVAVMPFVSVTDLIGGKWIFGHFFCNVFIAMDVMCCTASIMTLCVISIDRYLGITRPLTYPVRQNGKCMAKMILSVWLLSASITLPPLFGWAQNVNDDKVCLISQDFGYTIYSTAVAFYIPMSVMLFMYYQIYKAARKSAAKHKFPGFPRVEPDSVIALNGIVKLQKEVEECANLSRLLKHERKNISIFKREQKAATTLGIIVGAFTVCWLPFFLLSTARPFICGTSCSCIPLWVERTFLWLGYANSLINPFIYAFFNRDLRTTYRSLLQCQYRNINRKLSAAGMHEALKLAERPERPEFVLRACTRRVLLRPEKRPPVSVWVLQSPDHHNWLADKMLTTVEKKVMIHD
Sequence of 5-hydroxytryptamine receptor 5A (P47898 whole entry): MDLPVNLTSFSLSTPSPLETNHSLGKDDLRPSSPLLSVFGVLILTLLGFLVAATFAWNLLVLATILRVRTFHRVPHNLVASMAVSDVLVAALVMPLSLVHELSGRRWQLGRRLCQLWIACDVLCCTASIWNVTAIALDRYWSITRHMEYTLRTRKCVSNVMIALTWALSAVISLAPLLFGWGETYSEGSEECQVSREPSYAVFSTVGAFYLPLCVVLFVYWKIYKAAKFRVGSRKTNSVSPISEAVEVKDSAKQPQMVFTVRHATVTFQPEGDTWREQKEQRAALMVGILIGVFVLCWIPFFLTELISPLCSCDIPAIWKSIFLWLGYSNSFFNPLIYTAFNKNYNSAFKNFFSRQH
Sequence of 5-hydroxytryptamine receptor 2B (P41595 whole entry): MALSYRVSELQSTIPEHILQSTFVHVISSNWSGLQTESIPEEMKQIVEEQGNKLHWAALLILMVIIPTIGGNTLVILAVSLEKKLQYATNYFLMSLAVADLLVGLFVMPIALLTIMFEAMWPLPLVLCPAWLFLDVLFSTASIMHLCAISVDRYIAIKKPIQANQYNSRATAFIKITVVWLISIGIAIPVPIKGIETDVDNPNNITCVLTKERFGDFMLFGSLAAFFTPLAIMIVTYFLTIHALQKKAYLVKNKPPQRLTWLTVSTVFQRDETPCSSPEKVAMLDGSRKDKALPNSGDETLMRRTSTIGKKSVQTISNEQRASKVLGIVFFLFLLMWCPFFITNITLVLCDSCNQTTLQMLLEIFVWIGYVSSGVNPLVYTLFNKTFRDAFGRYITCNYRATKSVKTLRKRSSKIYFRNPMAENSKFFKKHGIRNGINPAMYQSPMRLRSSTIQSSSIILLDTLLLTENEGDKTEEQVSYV

Row | SMILES | pIC50 (NIH3T3 [1]) | pIC50 [2] | pKi (D(4) dopamine receptor) | pIC50 (NIH3T3 [3]) | pKi (D(2) dopamine receptor) | pIC50 [4] | pIC50 (MDA-MB-231 [5]) | pKi [7] | pIC50 (MDA-MB-231 [8]) | inhibition [9] [%] | inhibition (Histamine H2 receptor [10]) [%] | inhibition [11] [%] | pKi [12] | inhibition (INH) [13] [%] | pKi (Mu-type opioid receptor) | inhibition [14] [%] | inhibition [15] [%] | pKi [17] | inhibition (D(1B) dopamine receptor) [%] | pKi [6] | other results
1 | OC1(c2ccc(Cl)c(C(F)(F)F)c2)CCN(CCCC=C(c2ccc(F)cc2)c2ccc(F)cc2)CC1 | 4.43 | 4.95 | 5.78 | 4.83 | 6.50 | 4.81 | 4.62 | 5.87 | 5.02 | 80.9 | 82.6 | 91.5 | 5.66 | 78.8 | 6.48 | 71.2 | 21.4 | 5.80 | – | – | Ki [6]: Not Active; pKi (Histamine H2 receptor [16]): 6.28
2 | OC1(c2ccc(Cl)c(C(F)(F)F)c2)CCN(CCCCN(c2ccc(F)cc2)c2ccc(F)cc2)CC1 | 4.92 | 5.09 | 5.00 | 4.94 | 6.26 | 4.97 | 4.95 | 5.96 | 5.04 | 70.3 | – | 92.6 | 6.29 | 57.1 | 5.00 | 82.2 | 50 | 5.95 | 84.6 | 5.97 | inhibition (INH) [18]: 86.6%; Ki (Histamine H2 receptor [16]): Not Active
3 | OC1(c2ccc(Cl)c(C(F)(F)F)c2)CCN(CCCC(c2ccc(F)cc2)c2ccc(F)cc2)CC1 [PENFLURIDOL] | 5.22 | 5.37 | – | 5.22 | 6.80 | 5.22 | 5.21 | 6.45 | 5.29 | 94.6 | 98.4 | 95.2 | 6.74 | 98.4 | 6.06 | 100 | 95 | 6.06 | 82.9 | 5.45 | inhibition (INH) [18]: 89.1%
4 | OC1(c2ccc(Cl)c(C(F)(F)F)c2)CCN(CCCC(c2ccccc2)c2ccccc2)CC1 | 4.91 | 5.04 | 7.24 | 4.92 | 7.42 | 4.94 | 5.03 | 6.32 | 5.08 | 98 | 89.5 | 94.3 | 6.43 | 82.1 | 7.15 | 97.2 | – | 5.67 | 89.4 | 6.20 | inhibition (INH) [18]: 87.5%; pKi (Histamine H2 receptor [16]): 6.56
5 | OC1(c2ccc(Cl)c(C(F)(F)F)c2)CCN(CCCN(c2ccc(F)cc2)c2ccc(F)cc2)CC1 | 5.17 | 5.39 | 7.60 | 5.25 | 6.83 | 5.15 | 5.17 | 5.90 | 5.46 | 69.8 | 98.3 | 94.6 | 6.75 | 85.9 | 6.04 | 94.2 | 67.7 | 6.40 | 100 | 6.12 | inhibition (INH) [18]: 83.4%; pKi (Histamine H2 receptor [16]): 6.60
6 | OC1(c2ccc(Cl)c(C(F)(F)F)c2)CCN(CCCCCc2ccc(F)cc2)CC1 | 4.88 | 5.01 to 5.09 | 6.88 | 4.93 | 6.34 | 4.57 | 4.71 | 6.05 | 5.01 | 78.3 | 69.2 | 68.5 | – | 75.9 | 6.27 | 77.2 | 16.4 | 5.59 | – | 5.35 | Ki [12]: Not Active; pKi (Histamine H2 receptor [16]): 6.40
7 | OC1(c2ccc(Cl)c(C(F)(F)F)c2)CCN(CCCCC(c2ccc(F)cc2)c2ccc(F)cc2)CC1 | 5.19 | 5.38 | 6.41 | 5.28 | 6.71 | 5.25 | 5.28 | 5.86 | 5.32 | 96 | 94 | 96.3 | 6.37 | 84.9 | 6.45 | 85 | 75.8 | 5.77 | 88.2 | 6.07 | inhibition (INH) [18]: 91.6%; pKi (Histamine H2 receptor [16]): 6.26
8 | COc1ccc(N(CCCCN2CCC(O)(c3ccc(Cl)c(C(F)(F)F)c3)CC2)c2ccc(OC)cc2)cc1 | 5.06 | 5.21 to 5.57 | 6.34 | 4.96 | 6.38 | 5.20 | 5.09 | 5.00 | 5.15 to 5.27 | 65.8 | – | 94.1 | 6.14 | 55.2 | 5.08 | 57.3 | 50 | 6.13 | 83.5 | 5.00 | inhibition (INH) [18]: 91.3%; Ki (Histamine H2 receptor [16]): Not Active
